The values that follow come from ChEMBL document CHEMBL2390881, “Identification of M. tuberculosis thioredoxin reductase inhibitors based on high-throughput docking using constraints” (J Med Chem, 2013).

What is called inhibition is how much of the control response was suppressed. Higher therefore signals strong suppression. What is called IC50 is the point on the concentration scale where inhibition reaches its midpoint. Read a low IC50 as greater potency in that assay.

A value given as a limit tells only on which side of the number the result lay.

For assay [1], the target named is T1, Thioredoxin reductase (Mycobacterium tuberculosis) (UniProt P9WHH1).
T1 sequence (whole entry): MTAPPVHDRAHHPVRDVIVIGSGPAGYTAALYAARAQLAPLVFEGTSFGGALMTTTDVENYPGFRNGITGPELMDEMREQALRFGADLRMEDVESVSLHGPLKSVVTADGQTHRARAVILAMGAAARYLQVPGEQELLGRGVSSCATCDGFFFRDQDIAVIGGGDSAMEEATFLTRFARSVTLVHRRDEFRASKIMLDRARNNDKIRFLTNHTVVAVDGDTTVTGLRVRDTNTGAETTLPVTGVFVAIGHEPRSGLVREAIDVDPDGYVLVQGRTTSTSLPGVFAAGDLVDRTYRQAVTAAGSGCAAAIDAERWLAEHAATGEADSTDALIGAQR
The assay can be described thus: Inhibition of Mycobacterium tuberculosis TrxR at 5 uM after 10 mins by microplate reader analysis. The essentials:
(§1)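 MtTrxR, MtTrxB and MtTPx from M. tuberculosis, expressed in E. coli. Enzyme preincubated 10 min at 25 °C with 10 μM MtTrxB, 5 μM MtTPx, 225 μM NADPH and 0.06-45 μM compound in 50 mM HEPES pH 7.4, 1 mM EDTA. Started with 73 μM t-butylhydroperoxide. Initial NADPH oxidation rate read at 340 nm, 25 °C. Triplicates, outliers removed. IC50 by four-parameter fit, mean of ≥3 assays.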

Assay [2] has as its target T1, Thioredoxin reductase (Mycobacterium tuberculosis). The assay is described as follows: Inhibition of Mycobacterium tuberculosis TrxR at 1.67 uM after 10 mins by microplate reader analysis. An outline of the steps:
as §1

For a further assay, the target named is T2, Thioredoxin reductase (Mycobacterium tuberculosis, UniProt P9WHH1).
T2 sequence (P9WHH1 whole entry): T1 sequence (whole entry)
The assay can be described thus: Inhibition of Mycobacterium tuberculosis TrxR after 10 mins by microplate reader analysis. The essentials:
as §1

For assay [3], the target named is Thioredoxin reductase (Homo sapiens) (UniProt Q16881+Q9NNW7+Q86VQ6). The assay can be described thus: Inhibition of human TrxR at 100 uM by spectrophotometry. Format: protein assay. An outline of the steps: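 Human placenta TrxR1 (2.8 nM final) with 200 μM NADPH in 100 mM potassium phosphate, 2 mM EDTA, pH 7.4. Inhibitor added up to 100 μM final, then reaction started with 3 mM DTNB. Absorbance followed at 412 nm at 25 °C against inhibitor-free control. At least three independent experiments; apparent activation scored as no inhibition.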

A short description of assay [4]: Selectivity index, ratio of IC50 for human TrxR to IC50 for Mycobacterium tuberculosis TrxR. An outline of the steps: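 Estimated from HsTrxR inhibition at 100 μM (DTNB assay) and the MtTrxR IC50, assuming that ≤10% HsTrxR inhibition at 100 μM reflects an IC50 of >300 μM.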
Assay [5] concerns the target T1, Thioredoxin reductase (Mycobacterium tuberculosis). The assay is described as follows: Inhibition of Mycobacterium tuberculosis TrxR at 45 uM after 10 mins by microplate reader analysis. An outline of the steps: as §1
Assay [6] has the same target. The assay is described as follows: Inhibition of Mycobacterium tuberculosis TrxR at 15 uM after 10 mins by microplate reader analysis. The essentials: as §1

On to `CC(c1c[nH]nc1-c1ccccc1)N1CCC(CCC(=O)Nc2ccccc2)CC1` (stereo not given), for which the inhibition in assay [1] stood at 38%; in assay [2], 29.7%; in assay [3] it was 0%; in assay [5], 29.8%; in assay [6], 34.3%. Moreover, the 50% inhibitory concentration (IC50) against Thioredoxin reductase was 15 µM. In addition, in assay [4], the Ratio IC50 was greater than 20.

Consider `Nc1ccc(N2CCCCC2)cc1`, for which the inhibition in assay [1] is 17%; in assay [2] it was 9.5%; in assay [3], 0%; in assay [5], 55%; in assay [6], 35.7%. For the same compound, half-maximal inhibition against Thioredoxin reductase (IC50) was put at 33.4 µM. Besides, the Ratio IC50 in assay [4] is greater than 10.

For the compound `c1ccc2sc(CNc3ccc(N4CCCCC4)cc3)nc2c1`, the inhibition amounted to 39.7% in assay [1]; 24% in assay [2]; 17.1% in assay [3]; 67% in assay [5]; 44.4% in assay [6]. For the same compound, the IC50 against Thioredoxin reductase is 15.8 µM. Further, the Ratio IC50 in assay [4] is greater than 10.

For the compound `Nc1nc(-c2cc3ccc(O)cc3oc2=O)cs1`, the inhibition in assay [1] turned out to be 17.3%; in assay [2] it was 10.6%; in assay [3], 0%; in assay [5], 36.4%; in assay [6], 19.7%. This compound registered an IC50 against Thioredoxin reductase of 100 µM. Also, the Ratio IC50 in assay [4] is greater than 3.

On to `NC1=C(c2nc(-c3ccccc3)cs2)C(=O)CN1c1ccc(S(N)(=O)=O)cc1`, for which the inhibition in assay [1] amounted to 9.9%; in assay [2] it was 8.4%; in assay [3], 0%; in assay [5], 25%; in assay [6], 12.8%. Besides, the IC50 against Thioredoxin reductase was determined as 200 µM. For the same compound, in assay [4], the Ratio IC50 was greater than 2.

For the compound `O=C(O)[C@H](Cc1cc2ccccc2[nH]1)NCc1c[nH]c2ccccc12`, the inhibition was 31.7% in assay [1]; 26.7% in assay [2]; 10.4% in assay [3]; 31% in assay [5]; 43.3% in assay [6]. Further, on Thioredoxin reductase, the IC50 is 30 µM. Further, the Ratio IC50 in assay [4] is greater than 10.

Take `COc1ccc2nc(C)cc(Nc3ccc(O)cc3)c2c1`: the inhibition came to 36% in assay [1]; 25.6% in assay [2]; 31.6% in assay [3]; 68% in assay [5]; 51.6% in assay [6]. On Thioredoxin reductase, 12.5 µM corresponded to half-maximal inhibition (IC50). For the same compound, the Ratio IC50 in assay [4] is greater than 8.

Take `O=C(Nc1ccc(N2CCC(NCCOc3cccnc3)CC2)cc1)c1cnccn1`: the values for the inhibition in assay [1], in assay [2] and in assay [6] were 12%, 5% and 16.3%, respectively.

Turning to `O=C(COc1ccccc1)Nc1ccc(N2CCC(NCc3cccc(-n4cccn4)c3)CC2)cc1`, the inhibition in assay [1] worked out at 16.9%; in assay [2], 11.2%; in assay [5] it was 22.1%; in assay [6], 18.2%.

In the case of `O=C(CCCCc1ccccc1)Nc1ccc(N2CCC(NCCn3cccn3)CC2)cc1`, the inhibition is 14.7% in assay [1], 12.3% in assay [2], 24% in assay [5] and 17.5% in assay [6].

Regarding `Fc1cccc(Cl)c1CNc1ccc(N2CCCCC2)cc1`, the inhibition in assay [1] was 41.7%; in assay [2], 30%; in assay [3], 4.6%; in assay [5], 58.7%; in assay [6] it was 51.7%. Also, the IC50 at Thioredoxin reductase was found to be 15.3 µM. Moreover, the Ratio IC50 in assay [4] was greater than 10.

`CSCCNC1CCN(c2ccc(NC(=O)CCCCc3ccccc3)cc2)CC1`: the inhibition in assay [1] amounted to 29.7%; in assay [2] it was 27%; in assay [3], 0%; in assay [5], 28%; in assay [6], 33.7%. This compound gave an IC50 at Thioredoxin reductase of 100 µM. Further, in assay [4], the Ratio IC50 is greater than 3.

For `C=CCc1cccc(/C=N/NC(=O)CCC2C(=O)NN=C2C)c1O` (stereo not given), the inhibition in assay [1] worked out at 31%; in assay [2], 31.7%; in assay [3], 0%; in assay [5], 26%; in assay [6] it was 31.7%. Further, the Ratio IC50 in assay [4] is greater than 10.
